Results reported in ChEMBL document CHEMBL4513216, “Probing the Open Global Health Chemical Diversity Library for Multistage-Active Starting Points for Next-Generation Antimalarials” (ACS Infect Dis, 2020).

Experiment: Toxicity liver stage against HepG2, at 10uM
Format: cell-based
Set-up: test concentration 10 uM, cell line HepG2-A16-CD81EGFP
Settings: human, HepG2-A16-CD81EGFP cells; read-out: INHIBITION
Summary of the method: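 Uninfected HepG2-A16-CD81EGFP cells, 3 × 10^3 per well, 1536-well, plated on prespotted compound at 10 μM final, parasite-free screening media added to match infected plates; puromycin 10 μM positive, DMSO 0.5% negative; run in parallel with 48 h PbLuc assay at 37 °C, 5% CO2; viability by CellTiter-Glo luminescence, normalized to controls.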

SMILES | cytotoxicity at 10 µM [%]
O=C1CCC(=O)c2oc3ccccc3c2N1 | 4.34
Cc1cccc(O[C@H]2COCCN(C3CCC3)C2)n1 | -4.81
CN1CCOC[C@H]1c1nc(-c2ccccc2)c[nH]1 | -7.24
COc1ccc(-c2noc([C@@H](C)NC(=O)NC(C)(C)C)c2C(=O)O)cc1 | -1.63
COc1ccc(CN2C[C@H]3CN(C(=O)c4ccno4)CCN3C2=O)cc1 | -4.23
CN1[C@@H](CCC(=O)NCc2ccc(F)cc2)CNC(=O)[C@H]2NCC[C@H]21 | 7.6
Cc1cccc(CNC[C@H]2Cn3cc(-c4ccccc4)nc3CO2)n1 | -2.59
COc1cccc(-c2nc(C)c(C(=O)N[C@H](CO)CC(C)C)s2)c1 | 5.08
Cc1cccc2c1N(C)C(=O)C21CC(=O)Nc2c1cnn2C(C)(C)C (stereo not given) | -1.65
Cc1nn2cnnc2c(C)c1CCC(=O)Nc1nnc(C(C)C)s1 | -3.25
CC(C)c1sc(Cl)nc1C(=O)NCc1ccncc1 | 0.649
Cn1c(-c2ccccc2)nn(CCNS(=O)(=O)c2ccccc2Cl)c1=O | -2.85
Cn1cnc2c1C(C(=O)N1CCCC1)N(S(C)(=O)=O)CC2 (stereo not given) | 6.22
O=C1NCCO[C@H]2CN(C(=O)CCc3ccc(Cl)cc3)CC[C@@H]12 | 11.1
Cc1noc(C)c1CN1C[C@@H]2COC[C@]2(COc2ccc(C#N)cn2)C1 | 9.49
Cc1ccoc1C(=O)N1C[C@@H]2COC[C@]2(CNS(C)(=O)=O)C1 | -1.14
O=C(c1cc(-n2cccc2)ccc1Cl)N1CCC2(CC1)OCCO2 | -7.58
Cn1nc(C(=O)NN2CCOCC2)c(Cl)c1C(F)(F)F | 2.99
CCCn1nnc(NCc2cc(Br)cc(Br)c2OC)n1 | 12.6
CSc1ncnc(NCc2ccccc2F)c1C#N | 1.67
CCC(=O)NCCNC(=O)c1nn(C)c(C)c1Cl | 5.05
CCC(=O)Nc1nnc(CCOc2ccccc2OC)s1 | 2.38

SMILES | cytotoxicity at 10 µM [%]
CN1CCCCC(C2CCN(S(=O)(=O)c3cn(C)cn3)CC2)C1=O (stereo not given) | 3.13
CC(C)(C)c1ccc(C(=O)NCCCNC(=O)c2cnccn2)cc1 | 6.58
Cc1n[nH]c(C)c1CC(=O)N1CCC(O)(CN2CCOCC2)C1 (stereo not given) | 3.1
CNc1cc(C(=O)N2CCOC(C(=O)NC3CCCC3)C2)ccn1 (stereo not given) | 8.16
CO[C@H]1CN(S(=O)(=O)c2ccc(F)cc2)C[C@@]12CCCO2 | 13.2
Cc1cccc(C(=O)N2CC(Cc3nccc4ccn(C)c34)C2)n1 | -40.5
CC(C)CC(=O)N1CCN(Cc2cc(-c3ccncc3)nn2C)CC1 | -23.2
CCc1ncnc(N2CCCC(c3cc(C(N)=O)[nH]n3)C2)c1F (stereo not given) | -4.68
CC(NCc1ccccn1)c1ccc(N2CCN(C)CC2)c(F)c1 (stereo not given) | -7.85
CC(C)c1nc(CC(=O)N2CCN(C)CC2c2ccccc2)cs1 (stereo not given) | -12.6
CC(C(=O)N(Cc1ccc(C#N)cc1)CC(F)(F)F)S(C)(=O)=O (stereo not given) | -2.6
O=C1CC(N(C(=O)Cc2csc(-c3ccccc3)n2)C2CC2)C(=O)N1 (stereo not given) | 3.51
O=c1[nH]cnc2c1CCN(S(=O)(=O)c1cccc(OC(F)(F)F)c1)C2 | -2.87
Cc1cc(C(=O)NCCSC2CCCC2)no1 | -2.21
Cc1cc(C(=O)N2CCNC(=O)C2)c(C)n1CC(F)(F)F | 0.962
CN1CCN(CCOc2ccc(NC(=O)c3ccc[nH]3)cc2)CC1 | -3.26
O=C(OCCNc1ncccn1)c1ccc(Cl)s1 | -2.43
CC(C)(C)C1CCC(O)(CNC(=O)CCS(C)(=O)=O)CC1 (stereo not given) | 6.51
COc1ccc(Cl)cc1CCNC(=O)NCc1ncnn1C | 2.06
CC(NC(=O)N1CCCCCC1)c1ccc(S(N)(=O)=O)cc1 (stereo not given) | -6.06
CN1N=C(C(=O)N2CCN(c3ncccc3Cl)CC2)CCC1=O | 0.0793
O=C(NCCC(=O)N1CCCC1)C(OC1CCCC1)c1ccccc1 (stereo not given) | -4.36

SMILES | cytotoxicity at 10 µM [%]
CCNC(=O)NC(=O)CNc1cc(C(=O)OC)cc(C(F)(F)F)c1 | -7.03
CN1CCCN(c2nc3c(cnn3C(C)(C)C)c(=O)[nH]2)CC1 | -11.9
CC(C)c1nc(C2CCCN(c3ncccn3)C2)no1 (stereo not given) | 12.4
O=C(NCC(O)COc1ccccc1)C1(c2ccc(F)cc2)CC1 (stereo not given) | 1.3
c1cc(-c2noc(-c3cc(C4CC4)on3)n2)cc(N2CCCCC2)n1 | 4.64
CCCNC(=O)CN1CCN(c2nc(CC)ns2)CC1 | -3.53
O=C(CNc1cc2c(cc1Cl)OCCO2)NCC(F)(F)F | 0.49
CN(C)C(=O)CCS(=O)(=O)Cc1coc(-c2ccc(F)cc2)n1 | -2.26
Cc1cccc(CNC(=O)Nc2ccn(CCN(C)C)n2)c1 | -4.47
CN(CCc1ccncc1)C(=O)C1CSCN1C(=O)CC(C)(C)C (stereo not given) | 10.2
N#Cc1ccc(N2CCC(c3nc(C(F)(F)F)c[nH]3)CC2)nc1 | -7.09
Cc1nsc(NC2CC(=O)N(C(C)(C)C)C2)n1 (stereo not given) | -8.52
COc1ncnc(N(C)C)c1NC(=O)Cc1c[nH]c2ccc(F)cc12 | -4.2
O=C(CNc1cc(Br)ccc1Br)NC1CCS(=O)(=O)C1 (stereo not given) | -5.88
O=C(Nc1ccc2c(c1)OC1(CCCCC1)O2)c1ccc(=O)[nH]n1 | 14.1
CC1CCN(C(=O)C(C)N2CCN(c3nccs3)CC2)CC1 (stereo not given) | 0.583
CCCN(Cc1cnn(C)c1)CC1CCCN(S(C)(=O)=O)C1 (stereo not given) | 15.1
CC(=O)N1CCN(C(=O)CNc2ccc3sccc3c2)CC1 | 0.335
CCN(Cc1cnn(C)c1)C(=O)c1ccccc1O | 1.89
CC(C)(C)CC(=O)N1CSCC1C(=O)NCc1cccc(C#N)c1 (stereo not given) | -9.78
O=C(CSc1nnc[nH]1)NCc1sccc1Br | 0.388
N#Cc1ccc(N2CCN(c3ccc4nncn4n3)CC2)nc1 | -13.3

SMILES | cytotoxicity at 10 µM [%]
O=c1oc(-c2cccs2)nn1CC(O)c1ccc(F)cc1 (stereo not given) | 20.4
CC(OCC(F)(F)F)C(=O)N1CCCCC1 (stereo not given) | -3.45
CCn1cncc1-c1nc2c([nH]1)CC(C)(C)CNC2=O | 7.51
Cc1noc(C)c1CNC(=O)c1cn(CCC2CCCCN2)nn1 (stereo not given) | 0.872
CC(C)C(=O)N1CCN(C(=O)c2cc(Cl)no2)[C@H]2CS(=O)(=O)C[C@H]21 | 8.48
COc1ccc(C(C(=O)O)N(C)Cc2ccon2)cc1Cl (stereo not given) | -5.02
Cc1cc(CN2CCN(C(=O)C3CCC3)[C@@H]3CS(=O)(=O)C[C@@H]32)ccc1F | 0.66
Cc1ccc(C(=O)N2CCc3ncccc3C2)cc1N1CCNC1=O | -4.33
COc1ccc(OC)c(C2CCN(C(=O)CCc3n[nH]c(N)n3)C2)c1 (stereo not given) | 5.27
c1cnnc(-c2noc(COCC3CCCO3)n2)c1 (stereo not given) | 2.66
Cc1ccnc(NCC2(N(C)C)CCOCC2)n1 | 3.81
CCn1nc(C)c(CN(CCOC)C(=O)c2cnc(C)nc2O)c1C | -2.27
COc1cccc(N2CCN(Cc3ccc4ccn(C)c4c3)CC2=O)c1 | 17.3
Cc1nn(C)c2nc(N(Cc3ccncc3)CC3CCCO3)sc12 (stereo not given) | 9.42
CCc1nc(C)c([C@H]2CN(C)C[C@@H]2C(=O)Nc2ccc3[nH]ncc3c2)[nH]1 | -1.67
COC(=O)c1ccc2ccn(CC3CCCCO3)c(=O)c2c1 (stereo not given) | -0.551
CN1CCCN(C(=O)c2cnc(C(C)(C)C)nc2O)CC1 | -0.0816
CN(Cc1cc(-c2ccncc2)no1)Cc1nccn1C | 0.884
CN(C)CCNc1cc(-c2ccc[nH]c2=O)c2cc[nH]c2n1 | 9.26
Cc1nc(C)n(CCNC(=O)C(C)n2ccnc2C(C)C)n1 (stereo not given) | -6.57
Cc1ccsc1[C@@H]1CCN(C(=O)CCOc2ccccc2)C[C@H]1O | -0.602
CC(C)N1CCCC(CN(C)c2ccc(Cn3ccnc3)cn2)C1 (stereo not given) | -127

SMILES | cytotoxicity at 10 µM [%]
CC(C)(C)c1ncc2c(n1)CN(C(=O)c1ccncc1)C2 | -12.5
Cn1c(Cn2ccnc2)nnc1C1CCN(Cc2cccnc2N)CC1 | -8.37
Cc1nccn1C1CCCN(C(=O)c2ccc(N(C)C)nn2)C1 (stereo not given) | -17.7
CCOc1ncccc1NC(=O)N1CCN(CC(=O)NC)CC1 | -2.66
CCOc1ncccc1CNc1nnc(C)c(C)c1C#N | -12.1
O=C(NCCNC(=O)c1scnc1Cl)c1ccoc1 | -7.91
COCc1nc(C(=O)N2CCCC(n3ccnc3C)C2)cs1 (stereo not given) | -33.6
Cc1cnn(CC2CCCN2CC(=O)Nc2cc(C)on2)c1 (stereo not given) | -26.7
CCc1nc(CN2CCN(C(C)c3nc(C4CC4)no3)CC2)no1 (stereo not given) | -9.45
CCc1n[nH]c(C2CN(C(=O)c3cscn3)CCO2)n1 (stereo not given) | 5.08
O=C(NCCc1ccn(-c2ccccc2)n1)N1CCCC(CO)C1 (stereo not given) | -23.1
COc1ccnc(N2CCCN(C(=O)Cc3ccc(C)s3)CC2)n1 | -2.12
Cc1ccc(C(=O)Nc2cc(C(C)C)n[nH]2)cn1 | 55.8
Cn1ccc(C(=O)N2CCN(CCc3ccccc3)CC2)cc1=O | 5.8
c1csc(CN2CCC3(COCCN(CC4CC4)C3)C2)n1 (stereo not given) | 1.44
Cn1cc(N2C(=O)CC[C@@H]3[C@H]2CCN3Cc2cccc(C#N)c2)cn1 | 8.51
Cc1nnc(N2C[C@@H](Oc3ccccn3)[C@H]3OCCC[C@H]32)s1 | -5
Cn1ccnc1C(=O)NCc1cnc2n1CCN(CC1CC1)CC2 | 5.93
CCS(=O)(=O)N1C[C@H]2CCC[C@@]2(COc2ccccn2)C1 | -4.09
CCN1CCCn2c(nc(CNC(=O)c3cnoc3C)cc2=O)C1 | 6.13
COCCN1C[C@@H]2CC[C@H]1CN(Cc1cc(=O)c3cc(C)ccc3[nH]1)C2 | -5.31
O[C@@H]1CC(CNCC2CCCC2)(COc2cccnc2)C[C@@H]1O (stereo not given in full) | -6.53
